SMILES strings stand for the structures.

Chain of RNA-directed RNA polymerase (O39930 whole entry): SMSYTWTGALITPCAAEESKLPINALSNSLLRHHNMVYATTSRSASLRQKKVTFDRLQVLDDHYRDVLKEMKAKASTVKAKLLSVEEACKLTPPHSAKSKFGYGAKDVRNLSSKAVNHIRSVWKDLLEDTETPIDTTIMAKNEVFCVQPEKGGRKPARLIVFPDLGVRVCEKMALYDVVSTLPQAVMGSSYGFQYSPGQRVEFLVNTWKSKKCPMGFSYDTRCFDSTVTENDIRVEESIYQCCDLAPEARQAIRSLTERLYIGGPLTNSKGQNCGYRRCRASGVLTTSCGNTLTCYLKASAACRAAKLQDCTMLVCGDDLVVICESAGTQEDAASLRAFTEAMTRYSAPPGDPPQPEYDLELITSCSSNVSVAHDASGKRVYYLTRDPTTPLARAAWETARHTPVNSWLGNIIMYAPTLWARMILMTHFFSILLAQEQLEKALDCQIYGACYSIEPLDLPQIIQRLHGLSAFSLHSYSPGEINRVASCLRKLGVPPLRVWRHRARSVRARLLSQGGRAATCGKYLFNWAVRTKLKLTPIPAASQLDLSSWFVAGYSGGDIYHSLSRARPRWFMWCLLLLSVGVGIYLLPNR

This assay addresses RNA-directed RNA polymerase (Hepacivirus hominis, UniProt O39930). As to the kind of experiment: Inhibitory concentration against RNA dependent RNA polymerase Nonstructural protein 5B of hepatitis C virus. The gist of the method:
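Run per an earlier published HCV NS5B RdRp procedure. Compounds were dissolved in DMSO and then transferred into assay buffer. Each was tested in duplicate, and IC50 was taken as the concentration giving 50% inhibition of polymerase activity.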
In turn, `COc1cccc(-c2nc3ncnc(O)c3nc2-c2cccc(OC)c2)c1` registered a half-inhibitory concentration (IC50) greater than 100 µM.

With `Oc1ncnc2nc(-c3ccccn3)c(-c3ccccn3)nc12`, the IC50 is greater than 100 µM.

`Fc1ccc(CCNc2ncnc3nc(-c4ccc(F)cc4)c(-c4ccc(F)cc4)nc23)cc1` displayed an IC50 of 26 µM.

`Oc1ncnc2nc(-c3ccco3)c(-c3ccco3)nc12`: the IC50 stood at 58 µM. Compared with the last molecule, the IC50 is about 2.2-fold higher.

The molecule `COC(=O)C1CCCN1c1ncnc2nc(-c3ccc(F)cc3)c(-c3ccc(F)cc3)nc12` (configuration not stated) came in with an IC50 of 51 µM.

For the molecule `Fc1ccc(-c2nc3ncnc(N4CCCCC4)c3nc2-c2ccc(F)cc2)cc1`, the IC50 is 68 µM.

In turn, `CCCCOCCCNc1ncnc2nc(-c3ccc(F)cc3)c(-c3ccc(F)cc3)nc12` yielded an IC50 of 73 µM. This IC50 and that of the molecule before are within 1.5-fold of each other.

In the case of `O=[N+]([O-])c1ccc(-c2nc3ncnc(O)c3nc2-c2ccccc2)cc1`, the IC50 turned out to be 30 µM.

As to `Oc1ncnc2nc(-c3ccc(F)cc3)c(-c3ccc(F)cc3)nc12`, half-maximal inhibition (IC50) was put at 0.5 µM. This IC50 lies about 60-fold lower than the previous one.

In turn, `Fc1ccc(-c2nc3ncnc(NCc4ccco4)c3nc2-c2ccc(F)cc2)cc1` came in with an IC50 of 2.9 µM.

Regarding `CCCCC(CC)CNc1ncnc2nc(-c3ccc(F)cc3)c(-c3ccc(F)cc3)nc12` (configuration not stated), the half-maximal inhibitory concentration (IC50) was found to be 10 µM. This IC50 lies about 3.4-fold higher than the previous one.

As to `Fc1ccc(-c2nc3ncnc(NC4CCC4)c3nc2-c2ccc(F)cc2)cc1`, 2.1 µM corresponded to half-maximal inhibition (IC50). Against the preceding molecule, the IC50 is about 4.8-fold lower.

Turning to `CC1CCC(Nc2ncnc3nc(-c4ccc(F)cc4)c(-c4ccc(F)cc4)nc23)CC1` (configuration not stated), half-maximal inhibition (IC50) required 1.3 µM.

The molecule `Fc1ccc(-c2nc3ncnc(NC4CCCCCC4)c3nc2-c2ccc(F)cc2)cc1` returned an IC50 of 3.2 µM.

In turn, `CCNc1ncnc2nc(-c3ccc(F)cc3)c(-c3ccc(F)cc3)nc12` registered a half-maximal inhibitory concentration (IC50) of 2.9 µM.

Molecule `CCCCOCCCNc1ncnc2nc(-c3ccccc3)c(-c3ccccc3)nc12` showed a 50% inhibitory concentration (IC50) of 87 µM. This IC50 is about 30-fold higher than that of the molecule before.

Turning to `Oc1ncnc2nc(-c3ccccc3)c(-c3ccccc3)nc12`, inhibition was half-maximal at 15 µM (IC50). Compared with the last molecule, the IC50 is about 5.8-fold lower.

`O=c1[nH]cnc2nc(-c3ccc(Br)cc3)c(-c3ccc(Br)cc3)nc12` came in with an IC50 of 30 µM.

The molecule `Cc1ccc(-c2nc3ncnc(O)c3nc2-c2ccc(C)cc2)cc1` had an IC50 greater than 100 µM.

In turn, `CCNc1ncnc2nc(-c3ccccc3)c(-c3ccccc3)nc12` came in with an IC50 of 16 µM.

Consider `Cc1ccc(CNc2ncnc3nc(-c4ccccc4)c(-c4ccccc4)nc23)cc1`, for which the IC50 is greater than 100 µM.

`Fc1ccc(-c2nc3ncnc(NCCc4ccccc4)c3nc2-c2ccc(F)cc2)cc1` displayed an IC50 of 13 µM.

Molecule `Fc1ccc(CCNc2ncnc3nc(-c4ccccc4)c(-c4ccccc4)nc23)cc1` gave an IC50 greater than 100 µM.

Regarding `CCCC(C)Nc1ncnc2nc(-c3ccccc3)c(-c3ccccc3)nc12` (configuration not stated), the IC50 worked out at 6 µM.

`Cc1ccc(CNc2ncnc3nc(-c4ccc(F)cc4)c(-c4ccc(F)cc4)nc23)cc1` came in with a 50% inhibitory concentration (IC50) of 9.6 µM.

`O=c1[nH]cnc2nc(-c3ccccc3Cl)c(-c3ccccc3Cl)nc12` came in with an IC50 greater than 100 µM.

Molecule `COc1ccc(-c2nc3ncnc(O)c3nc2-c2ccc(OC)cc2)cc1` gave an IC50 greater than 100 µM.

As for `CCCCCCNc1ncnc2nc(-c3ccccc3)c(-c3ccccc3)nc12`, the IC50 was greater than 100 µM.

`O=c1[nH]cnc2nc3c(nc12)C1CCCCC31` (configuration not stated) came in with an IC50 greater than 100 µM.

`CN(C)c1ncnc2nc(-c3ccc(F)cc3)c(-c3ccc(F)cc3)nc12` registered an IC50 of 21 µM.

Consider `c1ccc(-c2nc3ncnc(NC4CCCCCC4)c3nc2-c2ccccc2)cc1`, for which the IC50 came out at 29 µM. The IC50 values of the last two molecules are within 1.5-fold of each other.

Take `O=c1[nH]cnc2nc3c4ccccc4c4ccccc4c3nc12`: the IC50 was greater than 100 µM.

As for `CCCC(C)Nc1ncnc2nc(-c3ccc(F)cc3)c(-c3ccc(F)cc3)nc12` (configuration not stated), the midpoint of inhibition, the IC50, lay at 1.5 µM.

`c1ccc(-c2nc3ncnc(N4CCCCC4)c3nc2-c2ccccc2)cc1` yielded an IC50 greater than 100 µM.

`O=c1[nH]cnc2nc(-c3ccccc3)c(-c3ccc([N+](=O)[O-])cc3)nc12`: the IC50 is 23 µM.

`CCCCCCNc1ncnc2nc(-c3ccc(F)cc3)c(-c3ccc(F)cc3)nc12` gave an IC50 greater than 100 µM.

In turn, `COc1ccccc1CCNc1ncnc2nc(-c3ccc(F)cc3)c(-c3ccc(F)cc3)nc12` came in with an IC50 of 80 µM.

The record behind these values is ChEMBL document CHEMBL1144286, “Parallel synthesis of pteridine derivatives as potent inhibitors for hepatitis C virus NS5B RNA-dependent RNA polymerase” (Bioorg Med Chem Lett, 2005).
